# Shown are actives, neighbours in structure and some others; about 3.5% of the full set was active somewhere.
# MrgX1 antag – antagonists of human MrgX1 receptor, primary screen, HEK293 cells, Fluo-4 calcium flux; actives 1.3% (n = 310,000); BAM8-22 antagonism; stronger effect = lower value; Mas-related G-protein coupled receptor member X1 (Homo sapiens), Q96LB2; B-score at 10 µM;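 active means calcium-response B-score plate-corrected more than 3 library SD below zero, starting fluorescence within 5 deviations, no agonist response on first addition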;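 further: peak minus trough fluorescence over baseline after final BAM8-22 challenge near maximal dose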
# Target sequence (Q96LB2 whole entry, looked up): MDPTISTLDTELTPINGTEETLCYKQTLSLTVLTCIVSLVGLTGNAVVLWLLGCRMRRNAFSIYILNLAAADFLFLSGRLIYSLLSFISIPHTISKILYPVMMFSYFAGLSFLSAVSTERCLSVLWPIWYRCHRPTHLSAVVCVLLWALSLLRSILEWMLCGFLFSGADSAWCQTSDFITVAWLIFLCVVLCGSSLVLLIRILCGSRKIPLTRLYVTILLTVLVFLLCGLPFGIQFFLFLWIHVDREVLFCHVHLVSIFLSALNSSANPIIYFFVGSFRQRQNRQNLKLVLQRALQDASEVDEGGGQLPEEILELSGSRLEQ
# MrgX1 PAM – positive allosteric modulators of MrgX1, primary screen, HEK293 cells, Fluo-4 calcium flux. Mas-related G-protein coupled receptor member X1 (Homo sapiens), Q96LB2. FDSS; stronger effect = higher value. B-score at 10 µM. actives 0.63% (n = 310,000). AID 588675, 2011;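 active means plate-corrected calcium response at least 3 library SD above typical, normal starting fluorescence, not activating the receptor alone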;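 further: compound read alongside a low EC10 to EC30 dose of BAM8-22 agonist; peak minus trough fluorescence over baseline measured at the second addition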
# RGS4 pot – RGS4 potentiators or activators, primary screen, cell-based, HEK293 M3R inducible RGS4, calcium flux | carbachol calcium flux Fluo4; stronger effect = lower value | B-score at 10 µM | actives 0.92% (n = 310,000) | AID 463111, 2010;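 active means B-score of the integrated calcium signal more than 4 SD below the library mean, with starting fluorescence not abnormally high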;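 further: negative B-score means reduced calcium response which marks RGS4 activation or potentiation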
#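 Detection: kinetic calcium fluorescence imaging with Fluo4-AM dye, 2 µM / Material: HEK293 cells with stable M3R and inducible RGS4 / Schedule: recording 10 s baseline at 1 Hz, 100 s post-agonist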
# MrgX1 ag – agonists of human MrgX1 receptor, primary screen, HEK293 cells, Fluo-4 calcium flux; AID 588627, 2011; actives 0.44% (n = 310,000); B-score at 10 µM; Mas-related G-protein coupled receptor member X1 (Homo sapiens), Q96LB2; Fluo-4 calcium fluorescence, agonist mode; stronger effect = higher value;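 active means calcium response B-score plate-corrected fluorescence ratio at least 3 library SD, with starting fluorescence B-score inside 5 SD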
#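 Test system: HEK293 cells stably expressing human MrgX1 receptor; amount: 15,000 cells per well; doses: compound delivered in addition one of three; times: overnight plating before 1 h dye loading; detection: Fluo-4 NW calcium-flux fluorescence, kinetic read; read-out basis: B-scored fluorescence response ratio; controls: positive and negative controls per plate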
# RGS4 inh – RGS4 inhibitors, primary screen, cell-based, HEK293 M3R inducible RGS4, calcium flux; Regulator of G-protein signaling 4 (Homo sapiens), P49798; Fluo-4 calcium flux; stronger effect = higher value; triggered by carbachol at its EC20; B-score at 10 µM; actives 0.45% (n = 310,000); AID 463165, 2010;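 active means B-score, a plate-corrected calcium signal, over three deviations above library mean, with baseline fluorescence within five deviations of library mean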;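 further: RGS4 expression induced by doxycycline in cells with stable M3 receptor; B-score is computed from the integrated fluorescence ratio over baseline after carbachol; higher B-score means a larger calcium signal and so more RGS4 inhibition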
# Target sequence (P49798 whole entry, looked up): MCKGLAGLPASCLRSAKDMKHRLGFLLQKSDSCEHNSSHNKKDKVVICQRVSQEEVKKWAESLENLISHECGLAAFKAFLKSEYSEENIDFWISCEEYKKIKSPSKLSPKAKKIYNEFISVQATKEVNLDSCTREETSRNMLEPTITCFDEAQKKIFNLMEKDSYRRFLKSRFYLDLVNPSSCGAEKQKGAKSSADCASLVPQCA
# MrgX1 antag conf – MrgX1 receptor antagonists, duplicate retest, confirmation, HEK293 cells, Fluo-4 calcium flux; actives 19% (n = 2,300); shares compounds with MrgX1 antag; BAM8-22 calcium flux; stronger effect = lower value; remaining BAM8-22 calcium response % of control (stronger effect = lower value), % at 10 µM; AID 602420, 2012;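 active means remaining agonist calcium response no higher than 100% minus 3 SD of agonist-only control wells, with starting fluorescence near control levels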;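 further: agonist BAM8-22 given at a near maximal EC90 to ECmax level; peak minus minimum fluorescence divided by baseline after agonist addition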
# HEK293 Ca flux – nonspecific calcium signal in parental HEK293, confirmation, counter-screen for MrgX1 antagonist project, parental HEK293 cells, Fluo-4 calcium flux; Fluo-4 calcium fluorescence, FDSS; actives 2% (n = 4,000); fluorescence ratio F(max-min)/F0 at 10 µM; AID 624111, 2012; shares compounds with MrgX1 antag;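 active means duplicate-averaged calcium fluorescence ratio at least three times the standard deviation of buffer wells, a nonspecific response in parental cells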
# HEK293 Ca counter – calcium response in parental HEK293 cells, primary screen, counter-screen for MrgX1 allosteric activator project, cell-based, Fluo-4 calcium flux, duplicate; shares compounds with MrgX1 antag; Fluo-4 fluorescence ratio; stronger effect = higher value; fluorescence ratio F(max-min)/F0 at 10 µM; actives 0.4% (n = 4,000); AID 624114, 2012;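 active means calcium fluorescence ratio, averaged over duplicates, at least 3 SD of the buffer-well ratio, meaning a nonspecific response in receptor-free cells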;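 further: untransfected parental HEK293 lacking MrgX1 used as counterscreen for MrgX1 allosteric activators; fluorescence change taken during the second addition on a kinetic imager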
# HEK293 Ca cntr2 – calcium response in parental HEK293 cells, primary screen, counter-screen for MrgX1 agonist project, cell-based, Fluo-4 calcium flux, duplicate, agonist mode | shares compounds with MrgX1 antag | Fluo-4 calcium fluorescence (FDSS); stronger effect = higher value | fluorescence ratio F(max-min)/F0 at 10 µM | actives 8.7% (n = 4,000);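 active means calcium fluorescence ratio at least three times the spread of buffer wells, meaning a non-specific response in parental cells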
# Hits are given with their value; n = inactive; x = no result given.
SMILES,MrgX1 antag,MrgX1 PAM,RGS4 pot,MrgX1 ag,RGS4 inh,MrgX1 antag conf,HEK293 Ca flux,HEK293 Ca counter,HEK293 Ca cntr2
COc1cc(/C=C2/C(=N)N3C=CSC3=NC2=O)ccc1OCCCOc1ccccc1C,n,n,n,n,n,x,x,x,x
COc1cccc(COc2ccc3c(C)c(Cc4ccccc4)c(=O)oc3c2)c1,-6.3,n,n,n,n,n,n,n,n
CC(C)CCn1c(N2CCc3ccccc3C2)nc2c1c(=O)[nH]c(=O)n2C,-5.03,n,n,n,n,n,n,n,n
Cc1ccccc1OCC(=O)Nc1nnc(COc2ccccc2)s1,-8.2,n,n,n,n,n,n,n,n
Cc1nnc(NC(=O)CSc2nnc(CCc3nc4ccccc4[nH]3)n2C)s1,-4.56,n,n,n,n,n,n,n,n
CC(C)(C)n1nnnc1C(c1cccnc1)N1CCN(c2cccc(C(F)(F)F)c2)CC1 (configuration not stated),n,n,n,n,n,x,x,x,x
COc1ccc(OC)c(CCNC(=O)CCC(=O)N2CCOc3ccc(C)cc32)c1,n,n,n,n,n,x,x,x,x
CCC(C(=O)NCc1ccco1)N(C(=O)CNS(=O)(=O)c1ccccc1)C1CCCCC1 (configuration not stated),n,n,n,n,n,x,x,x,x
CSc1nc2ccccc2cc1/C=C(\C#N)c1ccccc1,n,n,n,n,n,x,x,x,x
CCNc1nc(N2CCCC2)nc(N2CCCC2)n1,n,n,n,n,n,x,x,x,x
CC(C)(C)c1nnc(NC(=O)c2cc(-c3ccccc3)nc3ccccc23)s1,n,n,n,n,n,x,x,x,x
NC(=O)C1CCN(c2ncnc3c2c(-c2ccccc2)cn3-c2ccccc2)CC1,-5.21,n,n,n,n,n,n,n,n
CCOc1nc(Nc2ccc(OC)c(Cl)c2)nc(OCC)n1,-4.8,n,n,n,n,n,n,n,n
CN(C)CCCN(C(=O)c1ccc(S(=O)(=O)N2CCc3ccccc3C2)cc1)c1nc2ccc(F)cc2s1,n,n,n,n,n,x,x,x,x
Cc1ccccc1-c1nnnn1C1CCS(=O)(=O)C1 (configuration not stated),-6.4,n,n,n,n,n,n,n,n
Cc1ccc(/C=C/C2=NN(Cc3ccccc3)C(=O)CC2)cc1,n,n,n,n,n,x,x,x,x
CCc1ccc([C@@H]2CC=C(C(=O)O)[C@H](c3ccc(Cl)cc3)N2S(=O)(=O)c2ccc(C)cc2)cc1,n,n,x,n,x,x,x,x,x
COC(=O)C1=C(N)Oc2cc(C)n(Cc3cccnc3)c(=O)c2C1c1cccc(OC)c1OC (configuration not stated),-13,n,n,n,n,n,n,n,n
CCS(=O)(=O)Nc1ccc(C2=NN(S(C)(=O)=O)C(c3cccs3)C2)cc1 (configuration not stated),n,n,n,n,n,x,x,x,x
Cc1ccc(NC(=O)c2oc3ccc(S(=O)(=O)N4CCOCC4)cc3c2C)c(C)c1,n,n,n,n,n,x,x,x,x
C=CCn1c(-c2ccc(S(=O)(=O)N3CCOCC3)cc2)csc1=Nc1ccccc1,-7.9,n,n,n,n,n,n,n,n
CN(C)C/C=C(\c1ccc(Br)cc1)c1cccnc1,-4.9,n,x,n,x,n,n,n,n
CC(=O)c1ccccc1C(=O)N(C)C1CCCN(Cc2ccccc2F)C1 (configuration not stated),-4.8,n,n,n,n,n,n,n,45
COc1ccc(C(=O)NC2CC2)cc1OC1CCN(Cc2ccc(F)cc2F)CC1,-5.6,n,n,n,n,n,n,n,n
CCOCc1cnc(C)nc1NCC(=O)c1c(C)[nH]c2ccc(OC)cc12,-8.8,n,n,n,n,n,n,n,n
SMILES,MrgX1 antag,MrgX1 PAM,RGS4 pot,MrgX1 ag,RGS4 inh,MrgX1 antag conf,HEK293 Ca flux,HEK293 Ca counter,HEK293 Ca cntr2
C[C@H]1CN=C(Nc2ccccc2)N1CCCC1CCCCC1,-6.05,n,n,n,n,n,n,n,n
CC1(C)CC(=O)N(CC(=O)O)c2ccccc2S1,-4.5,n,n,n,n,n,n,n,n
COc1ccc(C(=O)COC(=O)Cc2n[nH]c(=O)c3ccccc23)c(OC)c1,-8.2,n,n,n,n,n,n,n,n
O=C(COC(=O)Cc1ccc(Cl)cc1)Nc1ccc(OC(F)F)cc1,n,n,n,n,n,x,x,x,x
Cc1cc(/C=C2\SC(=S)N(C)C2=O)c(C)n1-c1ccc(O)cc1,-11.3,n,n,n,n,n,n,n,n
COc1cc(NC(=S)N2CCCCC2C)c(OC)cc1Cl (configuration not stated),-6.5,n,n,n,n,n,n,n,n
S=c1nc(-c2ccccc2Br)[nH][nH]1,-6.1,n,n,n,n,n,n,n,n
CCOc1cc(-c2c(C#N)c(N)nc3c2CCCC3C)ccc1O (configuration not stated),-4.7,n,n,n,n,n,n,n,n
COc1ccc(-c2csc(/C(C#N)=C\c3ccc(OC)c([N+](=O)[O-])c3)n2)cc1,n,n,n,n,n,x,x,x,x
COc1ccc(S(=O)(=O)N2CCCCC2)cc1C(=O)N1CCCC1,-5.6,n,n,n,n,n,n,n,n
Cn1c(CCC(=O)OCC(=O)NCC(F)(F)F)nc(=O)c2ccccc21,-5.6,n,n,n,n,n,n,n,n
CCn1c(C)c(C)c2cc(C(=O)NC3CCCCCC3)ccc21,n,n,n,n,n,x,x,x,x
COc1ccc(S(=O)(=O)N2CCOCC2)cc1NC(=O)CCc1nc2ccccc2c(=O)[nH]1,n,n,n,n,n,x,x,x,x
O=S(=O)(NCCc1csc(-c2cccnc2)n1)c1cccs1,n,n,n,n,n,x,x,x,x
O=C1CC(SC(=Nc2ccccc2)Nc2ccccc2)C(=O)N1c1cccc2ccccc12 (configuration not stated),n,n,n,n,n,x,x,x,x
COC(=O)C1=NN(C(=O)c2ccccc2)C(C)(O)C1 (configuration not stated),n,n,n,n,n,x,x,x,x
C/C(=N/NC(=O)CNc1ccc(Cl)cc1C)c1ccc(C)cc1,n,n,n,n,n,x,x,x,x
CCOc1cc(S(=O)(=O)NCc2cccnc2)c(C)cc1C,-4.9,n,n,n,n,n,n,n,n

# Assay outcomes: PubChem BioAssay, Johns Hopkins Ion Channel Center
